# Assay results: ChEMBL document CHEMBL4184197 (Bioorg Med Chem, 2018); call rule not given here
# How the values were obtained:
# [1] = target: Neurotensin receptor type 1 (Homo sapiens) (UniProt P30989); assay: Binding affinity to recombinant human NT1 receptor at 10 uM after 60 mins by scintillation counting analysis relative to control
# [2] = target: cGMP-specific 3',5'-cyclic phosphodiesterase (Homo sapiens) (UniProt O76074); assay: Binding affinity to human PDE5 at 10 uM after 60 mins by scintillation counting analysis relative to control
# [3] = organism: Homo sapiens; assay: Binding affinity to human sigma receptor at 10 uM after 120 mins by scintillation counting analysis relative to control
# [4] = target: Endothelin-converting enzyme 1 (Homo sapiens) (UniProt P42892); assay: Binding affinity to ECE-1 (unknown origin) at 10 uM relative to control
# [5] = target: Sodium-dependent serotonin transporter (Homo sapiens) (UniProt P31645); assay: Binding affinity to 5-HT transporter (unknown origin) at 10 uM relative to control
# [6] = target: Stromelysin-1 (Homo sapiens) (UniProt P08254); assay: Binding affinity to human MMP3 at 10 uM after 30 mins by fluorescence assay relative to control
# [7] = tested on: CHO-K1; assay: Genotoxicity in CHOK1 cells in presence of rat liver S9 fraction by fluorescence imaging based micronucleus assay; assay type: toxicity, cell-based, Cricetulus griseus; conditions: chinese hamster
# [8] = target: Tyrosine-protein phosphatase non-receptor type 1 (Homo sapiens) (UniProt P18031); assay: Binding affinity to recombinant human phosphatase 1B at 10 uM after 30 mins by fluorescence assay relative to control
# [9] = target: Muscarinic acetylcholine receptor M4 (Homo sapiens) (UniProt P08173); assay: Binding affinity to recombinant human muscarinic M4 receptor at 10 uM after 60 mins by scintillation counting analysis relative to control
# [10] = target: Vasoactive intestinal polypeptide receptor 1 (Homo sapiens) (UniProt P32241); assay: Binding affinity to recombinant human VPAC1 receptor at 10 uM after 60 mins by scintillation counting analysis relative to control
# [11] = target: Polyunsaturated fatty acid 5-lipoxygenase (Homo sapiens) (UniProt P09917); assay: Binding affinity to recombinant human 5-LOX at 10 uM after 90 mins by fluorescence assay relative to control
# Chain of Polyunsaturated fatty acid 5-lipoxygenase (Homo sapiens) (P09917 whole entry): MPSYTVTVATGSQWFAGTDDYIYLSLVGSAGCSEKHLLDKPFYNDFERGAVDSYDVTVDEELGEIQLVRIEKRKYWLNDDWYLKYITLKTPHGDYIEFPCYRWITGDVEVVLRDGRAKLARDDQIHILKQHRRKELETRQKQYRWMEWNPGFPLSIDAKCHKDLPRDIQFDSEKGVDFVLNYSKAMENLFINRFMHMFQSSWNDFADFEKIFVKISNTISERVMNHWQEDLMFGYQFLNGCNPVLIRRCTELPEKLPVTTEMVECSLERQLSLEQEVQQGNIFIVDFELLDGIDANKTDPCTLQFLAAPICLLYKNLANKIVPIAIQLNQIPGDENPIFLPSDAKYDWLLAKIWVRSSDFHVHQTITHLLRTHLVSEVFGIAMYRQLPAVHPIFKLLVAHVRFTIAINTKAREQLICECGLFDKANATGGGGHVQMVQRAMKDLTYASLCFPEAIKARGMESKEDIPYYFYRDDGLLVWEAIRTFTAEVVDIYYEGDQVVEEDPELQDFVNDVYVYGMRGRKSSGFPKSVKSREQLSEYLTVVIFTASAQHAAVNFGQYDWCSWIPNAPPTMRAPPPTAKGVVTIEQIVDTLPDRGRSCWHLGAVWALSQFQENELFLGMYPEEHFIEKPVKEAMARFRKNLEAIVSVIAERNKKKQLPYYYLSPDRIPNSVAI
# [12] = target: Galanin receptor type 1 (Homo sapiens) (UniProt P47211); assay: Binding affinity to recombinant human GAL1 receptor at 10 uM after 120 mins by scintillation counting analysis relative to control
# Chain of Galanin receptor type 1 (Homo sapiens) (P47211 whole entry): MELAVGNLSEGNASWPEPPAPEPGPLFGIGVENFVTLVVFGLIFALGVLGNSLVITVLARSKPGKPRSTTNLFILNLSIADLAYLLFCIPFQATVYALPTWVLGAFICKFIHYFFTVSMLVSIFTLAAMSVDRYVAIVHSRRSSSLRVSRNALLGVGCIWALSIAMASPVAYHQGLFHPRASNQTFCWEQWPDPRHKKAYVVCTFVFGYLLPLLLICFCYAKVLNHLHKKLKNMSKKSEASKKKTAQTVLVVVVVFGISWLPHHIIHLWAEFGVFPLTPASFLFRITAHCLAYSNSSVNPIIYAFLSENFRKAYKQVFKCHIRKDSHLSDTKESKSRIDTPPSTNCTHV
# [13] = target: Angiotensin-converting enzyme (Homo sapiens) (UniProt P12821); assay: Binding affinity to ACE (unknown origin) at 10 uM relative to control
# [14] = target: Angiotensin-converting enzyme 2 (Homo sapiens) (UniProt Q9BYF1); assay: Binding affinity to recombinant human ACE-2 at 10 uM after 20 mins by fluorescence assay relative to control
# Chain of Angiotensin-converting enzyme 2 (Homo sapiens) (Q9BYF1 18-805 limits assumed): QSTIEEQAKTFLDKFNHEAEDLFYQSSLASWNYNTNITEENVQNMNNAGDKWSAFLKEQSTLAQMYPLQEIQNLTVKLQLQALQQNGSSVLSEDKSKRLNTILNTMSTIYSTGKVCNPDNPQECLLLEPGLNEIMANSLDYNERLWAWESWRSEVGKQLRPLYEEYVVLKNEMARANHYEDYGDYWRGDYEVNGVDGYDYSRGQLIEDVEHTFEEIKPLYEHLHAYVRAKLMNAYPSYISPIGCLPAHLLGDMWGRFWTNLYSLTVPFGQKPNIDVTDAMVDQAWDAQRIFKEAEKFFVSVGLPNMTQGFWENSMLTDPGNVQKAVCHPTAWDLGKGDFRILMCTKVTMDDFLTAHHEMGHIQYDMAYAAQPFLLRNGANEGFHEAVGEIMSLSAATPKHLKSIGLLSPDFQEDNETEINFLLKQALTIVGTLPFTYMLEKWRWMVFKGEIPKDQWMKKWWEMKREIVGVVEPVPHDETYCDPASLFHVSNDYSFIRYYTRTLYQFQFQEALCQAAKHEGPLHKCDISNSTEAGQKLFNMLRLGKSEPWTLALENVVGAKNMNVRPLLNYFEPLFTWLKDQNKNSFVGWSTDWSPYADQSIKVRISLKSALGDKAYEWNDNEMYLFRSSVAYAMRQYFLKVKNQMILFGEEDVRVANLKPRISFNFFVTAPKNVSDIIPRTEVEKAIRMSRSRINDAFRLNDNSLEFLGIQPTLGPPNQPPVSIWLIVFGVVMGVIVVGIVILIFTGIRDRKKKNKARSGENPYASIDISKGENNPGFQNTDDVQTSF
# [15] = target: Vasopressin V1a receptor (Homo sapiens) (UniProt P37288); assay: Binding affinity to recombinant human V1A receptor at 10 uM after 60 mins by scintillation counting analysis relative to control
# [16] = target: Procathepsin L (Homo sapiens) (UniProt P07711); assay: Binding affinity to human cathepsin L at 10 uM after 30 mins by fluorescence assay relative to control
# Chain of Procathepsin L (Homo sapiens) (P07711 114-333 limits assumed): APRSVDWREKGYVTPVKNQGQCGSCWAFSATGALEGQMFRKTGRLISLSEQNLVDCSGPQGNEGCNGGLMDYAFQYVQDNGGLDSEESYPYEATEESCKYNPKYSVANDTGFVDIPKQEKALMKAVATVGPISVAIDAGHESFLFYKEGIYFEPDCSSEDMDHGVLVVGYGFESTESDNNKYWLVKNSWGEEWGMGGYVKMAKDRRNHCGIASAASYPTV
# [17] = organism: Bos taurus; assay: Binding affinity to bovine PDE6 at 10 uM after 60 mins by scintillation counting analysis relative to control
# [18] = target: Muscarinic acetylcholine receptor M2 (Homo sapiens) (UniProt P08172); assay: Binding affinity to muscarinic M2 receptor (unknown origin)
# Chain of Muscarinic acetylcholine receptor M2 (Homo sapiens) (P08172 whole entry): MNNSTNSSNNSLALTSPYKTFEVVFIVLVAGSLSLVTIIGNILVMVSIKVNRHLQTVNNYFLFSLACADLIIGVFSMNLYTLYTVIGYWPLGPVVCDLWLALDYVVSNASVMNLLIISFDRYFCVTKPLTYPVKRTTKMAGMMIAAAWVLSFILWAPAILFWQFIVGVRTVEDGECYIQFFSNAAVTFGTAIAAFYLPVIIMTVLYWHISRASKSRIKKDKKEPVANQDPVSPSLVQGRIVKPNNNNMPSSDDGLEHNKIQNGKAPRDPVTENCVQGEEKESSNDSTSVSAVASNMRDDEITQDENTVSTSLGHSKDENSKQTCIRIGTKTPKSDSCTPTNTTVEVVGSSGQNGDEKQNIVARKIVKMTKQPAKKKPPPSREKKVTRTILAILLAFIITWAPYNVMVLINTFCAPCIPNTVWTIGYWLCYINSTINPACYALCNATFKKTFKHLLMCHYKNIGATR
# [19] = target: Somatostatin receptor (Homo sapiens) (UniProt P35346+P30874+P31391+P30872+P32745); assay: Binding affinity to somatostatin receptor (unknown origin) at 10 uM relative to control; assay type: protein assay
# [20] = target: Prostacyclin receptor (Homo sapiens) (UniProt P43119); assay: Binding affinity to recombinant human IP receptor at 10 uM after 60 mins by scintillation counting analysis relative to control
# [21] = organism: Homo sapiens; assay: Binding affinity to recombinant human dopamine receptor D4.4 at 10 uM after 60 mins by scintillation counting analysis relative to control
# [22] = target: 5-hydroxytryptamine receptor 2A (Homo sapiens) (UniProt P28223); assay: Binding affinity to recombinant human 5-HT2A receptor at 10 uM after 60 mins by scintillation counting analysis relative to control
# [23] = target: Caspase-3 (Homo sapiens) (UniProt P42574); assay: Binding affinity to recombinant human caspase 3 at 10 uM after 60 mins by fluorescence assay relative to control
# Chain of Caspase-3 (Homo sapiens) (P42574 29-175 limits assumed): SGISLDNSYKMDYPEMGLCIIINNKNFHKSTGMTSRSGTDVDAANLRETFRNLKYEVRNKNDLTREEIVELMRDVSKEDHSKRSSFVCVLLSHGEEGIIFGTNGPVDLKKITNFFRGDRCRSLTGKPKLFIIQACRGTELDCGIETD
# Chain of Caspase-3 (Homo sapiens) (P42574 176-277 limits assumed): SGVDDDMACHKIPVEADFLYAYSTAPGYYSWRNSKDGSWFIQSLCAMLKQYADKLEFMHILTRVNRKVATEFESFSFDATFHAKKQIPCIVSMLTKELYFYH
# [24] = tested on: Salmonella typhimurium; assay: Mutagenicity in Salmonella typhimurium TA1535 in presence of rat liver S9 fraction by Ames test; assay type: toxicity, organism-based; conditions: salmonella enterica subsp. enterica serovar typhimurium
# [25] = target: Beta-1 adrenergic receptor (Homo sapiens) (UniProt P08588); assay: Binding affinity to recombinant human beta1 receptor at 10 uM after 60 mins by scintillation counting analysis relative to control
# [26] = target: Prostaglandin E2 receptor EP2 subtype (Homo sapiens) (UniProt P43116); assay: Binding affinity to recombinant human EP2 receptor at 10 uM after 120 mins by scintillation counting analysis relative to control
# [27] = target: Voltage-gated inwardly rectifying potassium channel KCNH2 (Homo sapiens, UniProt Q12809); assay: Displacement of [3H]-astemizole from human ERG up to 10 uM
# Chain of Voltage-gated inwardly rectifying potassium channel KCNH2 (Q12809 whole entry): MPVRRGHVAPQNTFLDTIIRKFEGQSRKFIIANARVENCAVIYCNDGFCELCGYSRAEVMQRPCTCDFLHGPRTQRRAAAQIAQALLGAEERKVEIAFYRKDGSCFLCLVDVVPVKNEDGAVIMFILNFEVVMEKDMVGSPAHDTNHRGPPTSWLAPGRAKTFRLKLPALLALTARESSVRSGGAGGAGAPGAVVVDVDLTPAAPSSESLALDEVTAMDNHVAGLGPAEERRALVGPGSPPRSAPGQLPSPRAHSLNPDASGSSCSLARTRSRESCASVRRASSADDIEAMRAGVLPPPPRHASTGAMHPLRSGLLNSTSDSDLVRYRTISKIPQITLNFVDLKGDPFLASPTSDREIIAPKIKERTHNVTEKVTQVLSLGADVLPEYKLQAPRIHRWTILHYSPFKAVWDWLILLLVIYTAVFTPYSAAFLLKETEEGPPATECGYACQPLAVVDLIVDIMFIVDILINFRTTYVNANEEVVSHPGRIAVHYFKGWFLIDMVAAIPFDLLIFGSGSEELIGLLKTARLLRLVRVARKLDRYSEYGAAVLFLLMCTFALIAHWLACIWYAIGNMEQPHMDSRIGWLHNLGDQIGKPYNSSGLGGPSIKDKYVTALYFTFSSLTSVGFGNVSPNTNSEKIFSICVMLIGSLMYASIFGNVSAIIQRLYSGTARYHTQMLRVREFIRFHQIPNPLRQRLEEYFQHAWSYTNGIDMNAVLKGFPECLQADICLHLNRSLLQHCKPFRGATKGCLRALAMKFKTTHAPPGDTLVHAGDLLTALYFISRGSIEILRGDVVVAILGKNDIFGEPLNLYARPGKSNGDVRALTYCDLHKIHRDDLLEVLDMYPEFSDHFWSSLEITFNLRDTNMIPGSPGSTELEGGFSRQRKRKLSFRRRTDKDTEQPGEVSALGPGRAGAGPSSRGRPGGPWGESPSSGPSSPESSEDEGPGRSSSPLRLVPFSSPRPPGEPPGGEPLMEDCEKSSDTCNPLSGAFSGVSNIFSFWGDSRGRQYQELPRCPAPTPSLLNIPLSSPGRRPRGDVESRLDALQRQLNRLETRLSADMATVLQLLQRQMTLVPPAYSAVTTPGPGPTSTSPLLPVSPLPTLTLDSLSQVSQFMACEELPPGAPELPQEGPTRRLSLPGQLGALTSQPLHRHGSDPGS
# Method in brief: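 hERG channel binding assay run by a contract lab; compound tested up to 10 μM.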
# [28] = target: Translocator protein (Homo sapiens) (UniProt P30536); assay: Binding affinity to peripheral-type benzodiazepine receptor (unknown origin) at 10 uM relative to control
# [29] = target: Tumor necrosis factor receptor superfamily member 1A (Homo sapiens) (UniProt P19438); assay: Binding affinity to recombinant human TNFalpha receptor at 10 uM after 120 mins by scintillation counting analysis relative to control
# [30] = target: Centromere-associated protein E (Homo sapiens) (UniProt Q02224); assay: Binding affinity to recombinant human CENPE at 10 uM after 30 mins by spectrophotometric analysis relative to control
# [31] = target: 3-hydroxy-3-methylglutaryl-coenzyme A reductase (Homo sapiens) (UniProt P04035); assay: Binding affinity to HMG-CoA reductase (unknown origin) at 10 uM by relative to control
# [32] = target: Pituitary adenylate cyclase-activating polypeptide type I receptor (Homo sapiens) (UniProt P41586); assay: Binding affinity to recombinant human PACAP receptor at 10 uM after 120 mins by scintillation counting analysis relative to control
# [33] = target: Acetylcholinesterase (Homo sapiens) (UniProt P22303); assay: Binding affinity to recombinant human acetylcholinesterase at 10 uM after 30 mins by spectrophotometric analysis relative to control
# [34] = target: 5-hydroxytryptamine receptor 7 (Homo sapiens) (UniProt P34969); assay: Binding affinity to recombinant human 5-HT7 receptor at 10 uM after 120 mins by scintillation counting analysis relative to control
# [35] = target: Prostaglandin G/H synthase 2 (Homo sapiens) (UniProt P35354); assay: Binding affinity to recombinant human COX2 at 10 uM after 5 mins by fluorescence assay relative to control
# Chain of Prostaglandin G/H synthase 2 (Homo sapiens) (P35354 whole entry, looked up): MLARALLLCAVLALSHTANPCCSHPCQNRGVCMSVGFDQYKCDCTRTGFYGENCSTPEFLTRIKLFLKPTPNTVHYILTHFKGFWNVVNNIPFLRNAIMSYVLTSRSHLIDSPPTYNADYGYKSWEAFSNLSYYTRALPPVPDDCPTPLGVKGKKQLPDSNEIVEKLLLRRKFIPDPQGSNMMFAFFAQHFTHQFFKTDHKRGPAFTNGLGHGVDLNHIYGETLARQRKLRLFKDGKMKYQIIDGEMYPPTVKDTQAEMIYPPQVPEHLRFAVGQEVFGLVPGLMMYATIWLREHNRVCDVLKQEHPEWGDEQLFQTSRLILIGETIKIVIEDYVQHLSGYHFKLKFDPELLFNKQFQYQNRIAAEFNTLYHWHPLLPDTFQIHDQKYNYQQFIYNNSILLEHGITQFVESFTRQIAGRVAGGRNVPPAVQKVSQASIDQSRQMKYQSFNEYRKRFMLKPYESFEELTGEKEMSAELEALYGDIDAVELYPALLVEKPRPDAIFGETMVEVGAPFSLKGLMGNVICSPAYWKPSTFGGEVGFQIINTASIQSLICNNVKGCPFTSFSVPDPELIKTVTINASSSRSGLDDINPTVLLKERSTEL
# [36] = tested on: COS-7; assay: Cytotoxicity against African green monkey COS7 cells assessed as cell death after 2 days by MTT assay; assay type: cell-based; conditions: chlorocebus aethiops, cos-7, 48 h
# Chain of Neurotensin receptor type 1 (Homo sapiens) (P30989 whole entry): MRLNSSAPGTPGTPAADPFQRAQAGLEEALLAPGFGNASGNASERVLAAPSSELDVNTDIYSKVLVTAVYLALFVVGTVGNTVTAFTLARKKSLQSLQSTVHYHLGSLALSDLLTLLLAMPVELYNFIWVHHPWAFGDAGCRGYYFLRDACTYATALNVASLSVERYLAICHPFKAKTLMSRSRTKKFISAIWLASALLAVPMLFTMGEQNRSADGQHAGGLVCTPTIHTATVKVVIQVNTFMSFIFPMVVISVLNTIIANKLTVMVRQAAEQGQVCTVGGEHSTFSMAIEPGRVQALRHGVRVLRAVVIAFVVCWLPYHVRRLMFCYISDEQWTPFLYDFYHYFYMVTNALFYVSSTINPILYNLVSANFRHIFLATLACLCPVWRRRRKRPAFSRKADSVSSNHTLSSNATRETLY
smiles,measurement,setting,value
CCOc1c(Cl)cc(C(=O)Nc2ccc(C(=O)O)c(C)c2)cc1OC(C)C,Activity,[1],< 25%
same,Activity,[2],< 25%
same,Activity,[3],< 25%
same,Activity,[4],< 25%
same,Activity,[5],< 25%
same,Activity,[6],< 25%
same,Activity,[7],Non-Toxic
same,Activity,[8],< 25%
same,Activity,[9],< 25%
same,Activity,[10],< 25%
same,Activity,[11],< 25%
same,Activity,[12],< 25%
same,Activity,[13],< 25%
same,Activity,[14],< 25%
same,Activity,[15],< 25%
same,Activity,[16],< 25%
same,Activity,[17],< 25%
same,Activity,[18],< 25%
same,Activity,[19],< 25%
same,Activity,[20],< 25%
same,Activity,[21],< 25%
same,Activity,[22],< 25%
same,Activity,[23],< 25%
same,Activity,[24],Non-Toxic
same,Activity,[25],< 25%
same,Activity,[26],< 25%
same,Activity,[27],Not Active
same,Activity,[28],< 25%
same,Activity,[29],< 25%
same,Activity,[30],< 25%
same,Activity,[31],< 25%
same,Activity,[32],< 25%
same,Activity,[33],< 25%
same,Activity,[34],< 25%
same,Activity,[35],< 25%
same,Activity,[36],Non-Toxic
